Key:
Vero [1] = test: Cytotoxicity against african green monkey Vero cells at 4.76 ug/ml after 48 hrs by neutral red assay; format: cell-based; details: chlorocebus sabaeus
[2] = Selectivity ratio of IC50 for african green monkey Vero cells to IC50 for Trypanosoma brucei MITat 427 clone 221a trypomastigotes; format: ADME, cell-based; details: read-out: Ratio IC50
How it was run: (§1)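 Selectivity index was calculated as the IC50 in Vero cells divided by the IC50 in the parasite.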

[3] = Selectivity ratio of IC50 for african green monkey Vero cells to IC50 for Leishmania donovani S1 promastigotes; format: ADME, cell-based; details: Vero cells versus Leishmania donovani S1 promastigotes, read-out: Ratio IC50; how it was run: as §1
Trypanosoma brucei = test: Antitrypanosomal activity against Trypanosoma brucei MITat 427 clone 221a trypomastigotes after 3 days by alamar blue assay; format: functional, organism-based; details: 72 h
Trypanosoma cruzi = test: Antitrypanosomal activity against Trypanosoma cruzi clone CL-Brener epimastigotes after 14 days by alamar blue assay; format: functional, organism-based; details: 336 h
Leishmania donovani = test: Antileishmanial activity against Leishmania donovani S1 promastigotes after 72 hrs by alamar blue assay; format: functional, organism-based; details: S1, 72 h
Vero [4] = test: Cytotoxicity against african green monkey Vero cells after 48 hrs by neutral red assay; format: cell-based; details: chlorocebus sabaeus
[5] = Selectivity ratio of IC50 for african green monkey Vero cells to IC50 for Trypanosoma cruzi clone CL-Brener epimastigotes; format: ADME, cell-based; details: read-out: Ratio IC50; how it was run: as §1

| IC50 (Trypanosoma brucei) [nM] | IC50 (Trypanosoma cruzi) [nM] | Compound | Activity (Vero [1]) | selectivity ratio [2] | selectivity ratio [3] | IC50 (Leishmania donovani) [nM] | IC50 (Vero [4]) [nM] | selectivity ratio [5] |
| --- | --- | --- | --- | --- | --- | --- | --- | --- |
| 6450 | > 10000 | c1ccc(CNCCCNCc2ccccc2)cc1 | Non-toxic | > 3 | > 27 | 11000 | – | – |
| 2040 | > 10000 | COc1ccc(CNCCCNCc2ccc(OC)cc2)cc1 | Non-toxic | > 7 | > 12 | 1240 | – | – |
| 220 | > 10000 | COc1ccc(CNCCCCCCNCc2ccc(OC)cc2)cc1 | – | 60 | 2 | 6730 | 8320 | – |
| 5500 | > 10000 | COc1ccc(CNCCCCCCCCNCc2ccc(OC)cc2)cc1 | Non-toxic | > 2 | > 5 | 1560 | – | – |
| > 10000 | 2300 | COc1ccc(CNCCCCCCCCCCNCc2ccc(OC)cc2)cc1 | Non-toxic | – | > 8 | 1450 | – | > 5 |
| > 10000 | > 10000 | COc1ccc(CNCCCNCc2ccc(OC)c(O)c2)cc1O | Non-toxic | – | – | > 100000 | – | – |
| > 10000 | > 10000 | COc1ccc(CNCCCCNCc2ccc(OC)c(O)c2)cc1O | Non-toxic | – | – | > 100000 | – | – |
| > 10000 | > 10000 | COc1ccc(CNCCCCCCNCc2ccc(OC)c(O)c2)cc1O | Non-toxic | – | > 0.3 | 43800 | – | – |
| 5500 | > 10000 | COc1ccc(CNCCCCCCCCNCc2ccc(OC)c(O)c2)cc1O | Non-toxic | > 2 | > 0.3 | 44400 | – | – |
| 960 | > 10000 | COc1ccc(CNCCCCCCCCCCNCc2ccc(OC)c(O)c2)cc1O | Non-toxic | > 11 | > 2 | 4500 | – | – |
| 190 | 810 | COc1cc(CNCCCNCc2ccc(OCc3ccccc3)c(OC)c2)ccc1OCc1ccccc1 | – | 35 | 29 | 230 | 6650 | 8 |
| 170 | 730 | COc1cc(CNCCCCNCc2ccc(OCc3ccccc3)c(OC)c2)ccc1OCc1ccccc1 | – | 52 | 37 | 240 | 2700 | 12 |
| 190 | 740 | COc1cc(CNCCCCCCNCc2ccc(OCc3ccccc3)c(OC)c2)ccc1OCc1ccccc1 | Non-toxic | > 44 | > 40 | 210 | – | > 11 |
| 190 | 820 | COc1cc(CNCCCCCCCCNCc2ccc(OCc3ccccc3)c(OC)c2)ccc1OCc1ccccc1 | – | 24 | 21 | 220 | 2700 | 6 |
| 110 | 800 | COc1cc(CNCCCCCCCCCCNCc2ccc(OCc3ccccc3)c(OC)c2)ccc1OCc1ccccc1 | Non-toxic | > 67 | > 6 | 1200 | – | > 10 |
| 3200 | > 10000 | COc1ccc(CNCCCCNCc2ccc(OC)cc2)cc1 | Non-toxic | > 5 | > 2 | 8520 | – | – |
| – | – | C[C@@H]1[C@H](O)[C@@H](C)/C=C/C=C/C=C/C=C/C=C/C=C/C=C/[C@H](O[C@@H]2O[C@H](C)[C@@H](O)[C@H](N)[C@@H]2O)C[C@@H]2O[C@](O)(C[C@@H](O)C[C@@H](O)[C@H](O)CC[C@@H](O)C[C@@H](O)CC(=O)O[C@H]1C)C[C@H](O)[C@H]2C(=O)O [AMPHOTERICIN B] | – | – | – | 320 | – | – |
| 1700 | 2100 | CC1CS(=O)(=O)CCN1/N=C/c1ccc([N+](=O)[O-])o1 (centres undefined) [NIFURTIMOX] | – | – | – | – | – | – |

From ChEMBL document CHEMBL1949539, “Synthesis and antikinetoplastid activity of a series of N,N'-substituted diamines” (Bioorg Med Chem Lett, 2012)
